Laboratory results as given in ChEMBL document CHEMBL1134666, “Design, synthesis, and biological evaluation of novel nucleoside and nucleotide analogues as agents against DNA viruses and/or retroviruses” (J Med Chem, 2001).
Values after ≈ are worked out from the molar mass of the structure shown.

What was measured:
[1] = biological target: T1, Adenosine deaminase (Bos taurus, UniProt P56658); experiment: Inhibitory activity against adenosine deaminase
T1 sequence (P56658 whole entry): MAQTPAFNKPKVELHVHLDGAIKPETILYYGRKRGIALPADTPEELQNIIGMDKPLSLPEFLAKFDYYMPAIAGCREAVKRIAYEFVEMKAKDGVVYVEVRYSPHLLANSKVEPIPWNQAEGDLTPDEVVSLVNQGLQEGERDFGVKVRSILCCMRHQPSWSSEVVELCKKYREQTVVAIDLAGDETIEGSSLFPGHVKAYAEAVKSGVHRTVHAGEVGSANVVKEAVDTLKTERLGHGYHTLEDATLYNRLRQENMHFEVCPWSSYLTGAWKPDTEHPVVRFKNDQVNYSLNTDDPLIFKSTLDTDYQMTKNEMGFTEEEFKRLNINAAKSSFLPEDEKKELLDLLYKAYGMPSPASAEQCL
Summary of the method: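 Calf mucosal adenosine deaminase. Ki determined by the Kaplan method, with ara-A as substrate and the test compound added to the substrate solutions.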

[2] = test system: CCRF-CEM; experiment: Cellular toxic effect was determined in CEM cells; assay type: functional, cell-based; details: Homo sapiens
[3] = Inhibitory effects on HSV-1 induced mortality in NMRI mice upon (ip) administration at a dose of 150 mk/kg/day; assay type: functional, Human alphaherpesvirus 1
Summary of the method: (§1)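 Two-week-old NMRI mice (~7 g, 15-20 per group) were infected ip with 4 × 10⁴ units HSV-1 (KOS). Compound was given ip once daily for 6 consecutive days starting 4 h postinfection; controls received saline. Mean day of symptom onset and of death were recorded, with % symptom-free and % surviving at day 21, when the experiment ended.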

[4] = Inhibitory effects on HSV-1 induced mortality in NMRI mice upon (ip) administration at a dose of 250 mk/kg/day; assay type: functional, Human alphaherpesvirus 1; summary of the method: as §1
[5] = test system: Human immunodeficiency virus 1; experiment: Inhibition of cytopathogenicity against human HIV-1(IIIB) in MT-4 cells; assay type: functional, organism-based; details: Human immunodeficiency virus 1, MT4
[6] = Inhibitory effects on HSV-1 induced mortality in NMRI mice upon (ip) administration at a dose of 100 mk/kg/day; assay type: functional, Human alphaherpesvirus 1; summary of the method: as §1
[7] = test system: Human immunodeficiency virus 2; experiment: Inhibition of cytopathogenicity against human HIV-2(LAV-2) in MT-4 cells; assay type: functional, organism-based; details: Human immunodeficiency virus 2, MT4
[8] = test system: MT4; experiment: Cellular toxic effect was determined in MT-4 cells; assay type: functional, cell-based; details: Homo sapiens
[9] = test system: Moloney murine sarcoma virus; experiment: Inhibition of virus-induced cytopathogenicity against moloney murine sarcoma virus(MSV)in CEM cells in cell protection assay; assay type: functional, organism-based; details: CCRF-CEM
Summary of the method: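 Cell-protection assay with Moloney murine sarcoma virus in CEM cells; inhibition of virus-induced cytopathogenicity measured and IC50 derived by linear regression from the average of duplicate determinations.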

[10] = Inhibitory effect on HSV-1 induced mortality in NMRI mice upon (ip) administration at a dose of 150 mk/kg/day; assay type: functional, Human alphaherpesvirus 1; summary of the method: as §1
[11] = Inhibitory effect on HSV-1 induced mortality in NMRI mice upon (ip) administration at a dose of 250 mk/kg/day; assay type: functional, Human alphaherpesvirus 1; summary of the method: as §1
[12] = test system: Vero; experiment: Maximum velocity constant of the rate of phosphorylation was determined against Vero cell thymidine kinase; assay type: functional, Chlorocebus sabaeus
[13] = test system: Vero; experiment: Maximum velocity constant of the rate of phosphorylation was determined n the presence of Vero cell thymidine kinase; assay type: functional, Chlorocebus sabaeus
[14] = Inhibitory effect on HSV-1 induced mortality in NMRI mice upon (ip) administration at a dose of 100 mk/kg/day; assay type: functional, Human alphaherpesvirus 1; summary of the method: as §1

Row | Compound | IC50 [2] [µg/mL] | Animal death [4] [%] | Symptom initiation [4] [%] | IC50 [5] [µg/mL] | IC50 [7] [µg/mL] | IC50 [8] [µg/mL] | IC50 [9] [µg/mL] | further results
1 | COC1=C(OC)/C(=C/COP(=O)(O)COCCn2cnc3c(N)ncnc32)OC1=O | 280 (≈ 634 µM) | >21 | >21 | 1.4 (≈ 3.17 µM) | 1 (≈ 2.27 µM) | 265 (≈ 600 µM) | 0.93 (≈ 2.11 µM) | Ki [1]: > 800 µM; Animal death [3]: >21%; Symptom initiation [3]: >21%; Animal death [6]: >21%; Symptom initiation [6]: >21%
2 | Nc1ncnc2ncn(CCOCP(=O)(O)O)c12 | > 300 |  |  | 7.8 (≈ 28.6 µM) | 9.1 (≈ 33.3 µM) | > 300 | 27 (≈ 98.8 µM) | Symptom initiation [10]: 15%; Animal death [11]: 20%
3 | COC1=C(OC)/C(=C/COP(=O)(O)COCCn2cnc3c(O)nc(N)nc32)OC1=O | 13 (≈ 28.4 µM) |  |  | 6 (≈ 13.1 µM) | 7.1 (≈ 15.5 µM) | 14 (≈ 30.6 µM) | 0.02 (≈ 0.0437 µM) | 
4 | Nc1ncnc2ncn(COCCO)c12 |  |  |  |  |  |  |  | Animal death [10]: >21%; Animal death [11]: >21%; Symptom initiation [11]: >21%; Relative Vmax [12]: <3
5 | Nc1ncnc2c1ncn2[C@@H]1O[C@H](COP(=O)(O)O)[C@@H](OP(=O)(O)COCCn2cnc3ncnc(N)c32)[C@H]1O | > 300 | >21 | >21 | 5.9 (≈ 9.79 µM) | 6.4 (≈ 10.6 µM) | 298 (≈ 495 µM) | 17 (≈ 28.2 µM) | Animal death [6]: >21%; Symptom initiation [6]: 16%
6 | COC1=C(OC)/C(=C/COP(=O)(O)OC[C@H]2O[C@@H](n3cnc4c(N)ncnc43)[C@H](O)[C@@H]2OP(=O)(O)COCCn2cnc3ncnc(N)c32)OC1=O | > 300 | >21 | >21 | 4.9 (≈ 6.36 µM) | 4.2 (≈ 5.45 µM) | > 300 | 13 (≈ 16.9 µM) | Ki [1]: > 800 µM; Animal death [3]: >21%; Symptom initiation [3]: >21%; Animal death [6]: >21%
7 | Nc1ncnc2c1ncn2COCCO |  |  |  |  |  |  |  | Relative Vmax [13]: <3
8 | Nc1nc2c(ncn2COCCO)c(=O)[nH]1 [ACYCLOVIR] |  | >21 | >21 |  |  |  |  | Animal death [3]: >21%
9 | Nc1ncnc2c1ncn2CCOCP(=O)(O)O [ADEFOVIR] | 285 (≈ 1040 µM) |  |  | 4.1 (≈ 15 µM) | 3.8 (≈ 13.9 µM) | 274 (≈ 1000 µM) | 2 (≈ 7.32 µM) | Animal death [14]: 17%; Animal death [10]: >21%; Animal death [11]: >21%; Symptom initiation [11]: >21%
10 | Nc1nc2c(ncn2CCOCP(=O)(O)O)c(=O)[nH]1 [GS-438] | 12 (≈ 41.5 µM) |  |  | 16 (≈ 55.3 µM) | 18 (≈ 62.2 µM) | 16 (≈ 55.3 µM) | 0.19 (≈ 0.657 µM) | 
11 | Nc1ncnc2c1ncn2[C@@H]1O[C@H](CO)[C@@H](O)[C@@H]1O [VIDARABINE] |  |  |  |  |  |  |  | Relative Vmax [12]: <3
